Source: PubChem (The Scripps Research Institute Molecular Screening Center)
TAAR1 ag: human TAAR1 agonists, primary screen, Fluo-8 calcium fluorescence, CHO RD-HGA16 cells; 360,000 tested, 0.99% active; vehicle wells 0%, saturating PEA agonist 100%; AID 624467, 2012; activation, % at 3 µM;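 active = activation above the mean activation of all test compounds in the run plus 3 SD, cut at about 38% in these data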
Target sequence (Q96RJ0 whole entry, looked up): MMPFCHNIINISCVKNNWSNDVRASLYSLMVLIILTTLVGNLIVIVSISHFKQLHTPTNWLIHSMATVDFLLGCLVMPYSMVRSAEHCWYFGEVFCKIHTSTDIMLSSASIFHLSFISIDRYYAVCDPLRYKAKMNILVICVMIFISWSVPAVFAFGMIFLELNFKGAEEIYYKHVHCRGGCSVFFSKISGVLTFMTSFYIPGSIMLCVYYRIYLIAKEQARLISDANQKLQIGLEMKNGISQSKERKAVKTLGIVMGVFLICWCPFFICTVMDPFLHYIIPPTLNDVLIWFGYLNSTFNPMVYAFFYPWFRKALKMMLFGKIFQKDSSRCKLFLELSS
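Assay system – CHO-derived RD-HGA16 cells with stable Gα16 and human TAAR1 · Compound dosing – one-point dosing at 3 µM (nominal) · Incubation – 17-24 h seeding, 75 min 37 °C dye, 30 min RT · Measured by – kinetic Fluo-8 calcium fluorescence · Control set – DMSO vehicle as 0%, PEA at EC100 as 100% · Repeats – single well for each compound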
GalR3 antagonist: GalR3 antagonists in HEK293 cells, primary screen, cell-based, fluorescence readout; Galanin receptor type 3 (Homo sapiens), O60755; HEK293 GalR3-CNG cAMP membrane potential fluorescence; galR3 body fused to GalR1 C-terminus; inhibition, % at 3 µM; 360,000 tested, 0.44% active; AID 651719, 2012;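 active = inhibition above the screen-wide average plus 3 SD, cut at about 13% in these data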;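 also: forskolin and galanin both at EC90 stimulate the cells; cAMP rise reported by CNG channel membrane potential dye signal; 0% = forskolin plus galanin with DMSO and 100% = forskolin alone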
Target sequence (O60755 1-299 limits assumed): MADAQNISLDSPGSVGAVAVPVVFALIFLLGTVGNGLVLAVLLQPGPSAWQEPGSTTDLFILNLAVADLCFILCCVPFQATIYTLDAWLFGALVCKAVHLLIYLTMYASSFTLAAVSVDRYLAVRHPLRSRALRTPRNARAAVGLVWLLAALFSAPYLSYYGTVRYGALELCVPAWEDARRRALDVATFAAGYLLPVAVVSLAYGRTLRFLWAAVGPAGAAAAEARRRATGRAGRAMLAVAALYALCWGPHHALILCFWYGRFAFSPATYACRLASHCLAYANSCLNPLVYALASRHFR
OX1R antag-1: antagonists of human orexin 1 receptor (OX1R). Orexin/Hypocretin receptor type 1 (Homo sapiens), O43613. OX1R-expressing cells, FRET antagonist read-out. inhibition, % at 6.6 µM. 330,000 tested, 1.8% active; in the data active = inhibition mostly above about 38%, no sharp cut-off; inactive = mostly below about 40%;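 also: 0% = agonist challenge alone and 100% = reference antagonist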
TAAR1 antagonist: human TAAR1 antagonists, primary screen, Fluo-8 calcium fluorescence, CHO RD-HGA16 cells; AID 624466, 2012; Trace amine-associated receptor 1 (Homo sapiens), Q96RJ0; 360,000 tested, 1.5% active; inhibition, % at 3 µM; antagonist;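 active = inhibition above a per-plate cutoff, the mean inhibition of test compounds on that plate plus 3 SD, cut at about 49% in these data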;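 also: 0% = DMSO plus EC80 beta-PEA response and 100% = DMSO alone without agonist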
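Test system – hTAAR1-expressing CHO RD-HGA16 cells, Gα16-coupled · Reagent – β-PEA at EC80 concentration, post-compound challenge · Compound dosing – 3 µM, single point · Timing – 140 s kinetic read after compound, 140 s after agonist · Detection – Fluo-8 intracellular calcium dye fluorescence, real-time kinetic reads · Control set – DMSO and EC80 PEA controls · Repeats – n of 1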
CHO parental Ca: ATP-evoked calcium signal inhibitors, parental CHO, primary screen, counter-screen for OX1R antagonist project, cell-based, fluorescence, Fluo-8 calcium dye | parental CHO-K1, ATP-induced calcium, Fluo-8 fluorescence | AID 463079, 2010 | 330,000 tested, 0.63% active | inhibition, % at 5.6 µM;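 active = inhibition above that plate's mean sample inhibition plus 3 SD, cut at about 26% in these data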;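 also: 0% = ATP-challenged DMSO wells and 100% = DMSO wells without ATP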
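Test system: untransfected parental CHO cell line; also added: ATP stimulus; dosing: 5.6 µM, single dose; signal: calcium-sensitive Fluo-8 fluorescence; measure: percent inhibition of ATP-evoked calcium rise, normalized to controls; benchmarks: low control ATP plus DMSO, high control DMSO only; replication: one well per compound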
OX1R antag-2: OX1R (HCRTR1) antagonists, primary screen, fluorescence, CHO/OX1R cells, Fluo-8 calcium, orexin A; Orexin/Hypocretin receptor type 1 (Homo sapiens), O43613; Fluo-8 calcium fluorescence; inhibition, % at 5 µM; 330,000 tested, 0.43% active; AID 434989, 2010;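 active = inhibition above its plate's threshold, mean inhibition of all tested compounds on the plate plus 3 SD, cut at about 37% in these data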;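 also: 0% = orexin A challenge wells and 100% = SB-334867-A antagonist wells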
Active calls of the source: *; . = not tested or not shown. Shown are actives, neighbours in structure and some others; about 4.2% of the full set was active somewhere.

SMILES	TAAR1 ag	GalR3 antagonist	OX1R antag-1	TAAR1 antagonist	CHO parental Ca	OX1R antag-2
COc1cccc(CN(C)C(=O)c2cccc(S(=O)(=O)NCc3ccccc3)c2)c1OC	11	-2	18	31	0	-25
O=C1N2CCSC2=NC1(Nc1nccs1)C(F)(F)F (stereo unspecified)	1	-7	48*	-5	-3	29
COc1ccccc1-c1cc(NC=O)c2ncc(-c3cccc(C(C)=O)c3)n2c1	16	-5	.	50*	.	.
CS(=O)(=O)c1ccc(C(=O)OCC(=O)NC23CC4CC(CC(C4)C2)C3)cc1[N+](=O)[O-]	10	-9	26	21	68*	42*
CCc1ccc(C(=O)Nc2ccc(OC)c(S(=O)(=O)N3CCOCC3)c2)cc1	5	-1	14	-19	-20	-23
COCCCn1c(=N)c(C(=O)NCC2CCCO2)cc2c(=O)n3cccc(C)c3nc21 (stereo unspecified)	0	-3	64*	3	-8	0
COc1ccc(C(=O)Oc2cc3c4c(c2)C(C)=CC(C)(C)N4C(=O)C3=O)cc1OC	2	2	16	-10	-16	-18
Cc1ccccc1OCCn1cc(/C(N)=N/O)c2ccccc21	8	-3	23	2	6	-15
Cc1cc(N2CCN(S(=O)(=O)c3ccc(Cl)cc3)CC2)c2ccccc2n1	21	-8	30	31	58*	24
Nc1sc(-c2ccccc2)cc1C(=O)NCCN1CCOCC1	1	1	.	-12	.	.
Nc1cc(=O)[nH]c(N)n1	0	.	11	-1	1	7
Oc1c(N=NC(=S)Nc2ccccc2F)c2ccccc2n1Cc1cccc(Cl)c1	0	-3	25	-16	-11	-29
Cc1cc(NC(=O)NC2(C(F)(F)F)Oc3ccc(Cl)cc3O2)no1 (stereo unspecified)	.	.	7	.	7	12
CC(C)(C)c1ccc(S(=O)(=O)NCC2CCCO2)cc1 (stereo unspecified)	1	-6	9	-7	15	-9
COc1ccc(NC(=O)C(=O)NCCC2CCCCN2S(=O)(=O)c2cccs2)cc1 (stereo unspecified)	1	5	22	-10	0	-24
CCOC(=O)c1cccc(NC(=O)CCS(=O)(=O)c2ccc(Br)s2)c1	16	-6	46*	4	-17	-11
O=C(Nc1ccccc1F)c1nc[nH]c1C(=O)NCc1ccccc1	4	-5	.	4	.	.
CCO[C@@H]1OC(C(=O)O)=C[C@H](c2cn(C(C)=O)c3ccccc23)[C@H]1CCCO	14	-1	23	0	2	7
O=C1OC(Nc2cc(Br)cc3cccnc23)c2ccccc21 (stereo unspecified)	5	-7	62*	-21	4	-6
CCCCNc1nc(-c2ccccc2)nc(-n2ccnc2)n1	1	-4	32	11	-14	-23
FC(F)(F)c1nc(N2CCCC2)ncc1-c1nnnn1-c1ccc(Cl)cc1	12	-3	50	6	47*	61*
O=C(Nc1cccc(F)c1)c1c(O)c2cccc3c2n(c1=O)CCC3	.	.	-6	.	-3	-7
Nc1nonc1-n1nnc(C(=O)N/N=C/c2cccc(F)c2)c1-c1ccc2c(c1)OCO2	44*	-10	20	45	6	1
O=C(NCCn1cc(SCc2ccc(F)cc2)c2ccccc21)c1ccccc1F	.	.	29	.	71*	9
CCOC(=O)c1c(S(=O)(=O)NCCc2ccccc2)c(C)n(C)c1C	39*	3	6	-18	-25	-8
SMILES	TAAR1 ag	GalR3 antagonist	OX1R antag-1	TAAR1 antagonist	CHO parental Ca	OX1R antag-2
C=CCOCCN(C)C1=NS(=O)(=O)c2cc([N+](=O)[O-])ccc21	1	-6	72*	13	-3	-5
CN(CC(=O)Nc1ccncc1)S(=O)(=O)c1ccc(Br)cc1	5	-8	11	5	-7	-1
COc1ccc(-c2csc(NC(=O)CS(=O)(=O)c3ccccc3)n2)cc1	5	-4	15	-2	-1	-20
Cc1cccc(C)c1OCC(O)CN (stereo unspecified)	41*	-1	17	-16	-13	-9
O=C(c1cc(COc2cccc(C(F)(F)F)c2)on1)N1CCC(Oc2cccnc2)CC1	6	-3	6	33	39*	11
COc1ccc2nc3cccc(OC)c3nc2c1	0	-2	42*	-9	-17	-18
Cc1ccc(C2CC(=O)NC(SCC(N)=O)=C2C#N)s1 (stereo unspecified)	0	-2	6	4	1	-3
CCCN(CC(=O)Nc1ccccc1OC)C(=O)c1ccc(S(=O)(=O)Nc2ccccc2)cc1	8	-4	70*	15	1	16
Cc1c(CCOC(=O)C23CC4CC(CC(C)(C4)C2)C3)sc[n+]1Cc1ccccc1	15	0	13	0	-15	-7
O=C(N/N=C\c1cn(-c2ccccc2)nc1-c1ccccc1)c1ccc(Br)o1	11	-3	59	54*	5	2
Cc1ccc(S(=O)(=O)NCC(=O)OCC(=O)Nc2cccc(S(=O)(=O)NC3=NCCCCC3)c2)cc1	6	-1	-4	-25	6	-11
COc1ccccc1C(C(=O)c1ccccc1)c1ccc(O)cc1 (stereo unspecified)	0	-8	.	-20	.	.
CCOC(=O)CCn1c2nc(C)cc(C)c2c(=O)n1-c1ccccc1	14	-5	4	-16	-7	-27
CCc1cccc2c(C(=O)COC(=O)c3cccc(S(=O)(=O)N(C)C4CCCCC4)c3)c[nH]c12	3	-2	31	14	-3	-6
COc1cccc(CNc2ccc3[nH]c(=O)[nH]c3c2)c1OCc1ccc(F)cc1	7	-9	.	50*	.	.
O=C(c1cnc(N2CCN(c3ncccn3)CC2)c2ccccc12)N1CCN(c2ccccn2)CC1	18	-2	9	61*	-5	1
O=C(CCCOc1ccc(Br)cc1)Nc1ccc(S(=O)(=O)N2CCOCC2)cc1	16	-4	14	43	35*	27
COc1ccc2cc3cc(C(=O)NCCN4CCc5ccccc5C4)oc3nc2c1	.	.	42*	.	-11	-18
CN1C[C@H]2CON(C)[C@H]2C[C@H]1c1cccc(-c2ccc(C#N)cc2)c1	1	4	.	-5	.	.
